For assay [1], the system named is Mycolicibacterium smegmatis. The assay is described as follows: Antibacterial activity against Mycobacterium smegmatis mc2 155 after 72 hrs by MTT assay. The assay is classed as functional. The following applies: str. MC2 155, 72 h. In outline:
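Broth dilution in Mueller-Hinton broth; compounds dissolved in DMSO, two-fold serial dilutions; inoculum adjusted to McFarland 0.5 and diluted to final 5 × 10^5 cfu/mL; cells pre-grown on Columbia blood agar with 5% horse blood, 37 °C, 72 h. Plates incubated 37 °C for 72 h; MIC read after MTT as lowest concentration inhibiting growth.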
In general terms: Tetrazolium assays rely on reduction of a dye to a coloured formazan, in cell work by metabolically active cells.

For assay [2], the system named is Mycolicibacterium smegmatis MC2 155. The assay is described as follows: Inhibition of Multidrug resistance efflux pump in Mycobacterium smegmatis mc2 155 assessed as modulation of EtBr-mediated antibacterial activity measuring ratio of EtBr MIC to EtBr and compound MIC at 2 mg/L after 72 hrs by MTT assay. In outline: (§1)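 Checkerboard-type modulation by broth dilution in MHB with DMSO-dissolved modulators: either modulator held constant (half its MIC) with two-fold serially diluted antibiotic/EtBr, or antibiotic fixed with modulator serially diluted. Final inoculum 5 × 10^5 cfu/mL, 37 °C, 72 h, MTT read-out. Modulation factor quantifies shift in antibiotic/EtBr MIC; FICI assesses combination effect.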

Assay [3] has the same test system. The assay is described as follows: Inhibition of Multidrug resistance efflux pump in Mycobacterium smegmatis mc2 155 assessed as modulation of isoniazid-mediated antibacterial activity measuring ratio of isoniazid MIC to isoniazid and compound MIC at 2 mg/L after 72 hrs by MTT assay. In short, it runs like this:
as §1

For assay [4] the test system is unchanged. The assay is described as follows: Inhibition of Multidrug resistance efflux pump in Mycobacterium smegmatis mc2 155 assessed as modulation of rifampicin-mediated antibacterial activity measuring ratio of rifampicin MIC to rifampicin and compound MIC at 2 mg/L after 72 hrs by MTT assay. In outline: as §1
Assay [5] shares this test system. The assay is described as follows: Inhibition of Multidrug resistance efflux pump in Mycobacterium smegmatis mc2 155 assessed as modulation of EtBr-mediated antibacterial activity measuring ratio of EtBr MIC to EtBr and compound MIC at 64 mg/L after 72 hrs by MTT assay. In outline:
as §1

Assay [6] has the same test system. The assay is described as follows: Inhibition of Multidrug resistance efflux pump in Mycobacterium smegmatis mc2 155 assessed as modulation of isoniazid-mediated antibacterial activity measuring ratio of isoniazid MIC to isoniazid and compound MIC at 64 mg/L after 72 hrs by MTT assay. In outline:
as §1

The test system is the same in assay [7]. The assay is described as follows: Inhibition of Multidrug resistance efflux pump in Mycobacterium smegmatis mc2 155 assessed as modulation of EtBr-mediated antibacterial activity measuring ratio of EtBr MIC to EtBr and compound MIC at 32 mg/L after 72 hrs by MTT assay. In short, it runs like this: as §1
Assay [8] shares this test system. The assay is described as follows: Inhibition of Multidrug resistance efflux pump in Mycobacterium smegmatis mc2 155 assessed as modulation of ciprofloxacin-mediated antibacterial activity measuring ratio of ciprofloxacin MIC to ciprofloxacin and compound MIC at 32 mg/L after 72 hrs by MTT assay. In short, it runs like this:
as §1

The test system is the same in assay [9]. The assay is described as follows: Inhibition of Multidrug resistance efflux pump in Mycobacterium smegmatis mc2 155 assessed as modulation of ethambutol-mediated antibacterial activity measuring ratio of ethambutol MIC to ethambutol and compound MIC at 32 mg/L after 72 hrs by MTT assay. In short, it runs like this:
as §1

Assay [10] has the same test system. The assay is described as follows: Inhibition of Multidrug resistance efflux pump in Mycobacterium smegmatis mc2 155 assessed as modulation of isoniazid-mediated antibacterial activity measuring ratio of isoniazid MIC to isoniazid and compound MIC at 32 mg/L after 72 hrs by MTT assay. In short, it runs like this:
as §1

Assay [11] shares this test system. The assay is described as follows: Inhibition of Multidrug resistance efflux pump in Mycobacterium smegmatis mc2 155 assessed as modulation of rifampicin-mediated antibacterial activity measuring ratio of rifampicin MIC to rifampicin and compound MIC at 32 mg/L after 72 hrs by MTT assay. In short, it runs like this:
as §1

Assay [12] shares this test system. The assay is described as follows: Inhibition of Multidrug resistance efflux pump in Mycobacterium smegmatis mc2 155 assessed as modulation of EtBr-mediated antibacterial activity measuring fractional inhibitory concentration index at 32 mg/L after 72 hrs by MTT assay. In outline:
as §1

Assay [13] shares this test system. The assay is described as follows: Inhibition of Multidrug resistance efflux pump in Mycobacterium smegmatis mc2 155 assessed as modulation of rifampicin-mediated antibacterial activity measuring fractional inhibitory concentration index at 32 mg/L after 72 hrs by MTT assay. In outline:
as §1

The test system is the same in assay [14]. The assay is described as follows: Inhibition of Multidrug resistance efflux pump in Mycobacterium smegmatis mc2 155 assessed as EtBr accumulation measuring relative fluorescence at half the MIC measured for 60 mins by spectrophotometry relative to control. In short, it runs like this: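 Overnight 7H9/ADC culture (37 °C, 100 rpm) centrifuged and resuspended in PBS with 0.05% Tween 80 to OD600 0.4. Cells mixed 1:1 with test solutions containing 0.5 mg/L EtBr and 0.4% glucose, compounds from MIC down to 1/16 MIC. Fluorescence (ex 531/em 590 nm) read every 50 s at 37 °C for 60 min; repeated at least three times.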

Assay [15] shares this test system. The assay is described as follows: Inhibition of Multidrug resistance efflux pump in Mycobacterium smegmatis mc2 155 assessed as inhibition of EtBr efflux measuring normalized fluorescence at half the MIC measured for 60 mins by spectrophotometry relative to control.
The test system is the same in assay [16]. The assay is described as follows: Inhibition of Multidrug resistance efflux pump in Mycobacterium smegmatis mc2 155 assessed as modulation of EtBr-mediated antibacterial activity measuring reduction in MIC at 1/2 of MIC after 72 hrs by MTT assay relative to control. In outline:
as §1

For assay [17] the test system is unchanged. The assay is described as follows: Inhibition of Multidrug resistance efflux pump in Mycobacterium smegmatis mc2 155 assessed as modulation of rifampicin-mediated antibacterial activity measuring reduction in MIC at 1/2 of MIC after 72 hrs by MTT assay relative to control. In short, it runs like this: as §1
Assay [18] has the same test system. The assay is described as follows: Inhibition of Multidrug resistance efflux pump in Mycobacterium smegmatis mc2 155 assessed as modulation of ciprofloxacin-mediated antibacterial activity measuring ratio of ciprofloxacin MIC to ciprofloxacin and compound MIC at 64 mg/L after 72 hrs by MTT assay. In short, it runs like this: as §1
Assay [19] has the same test system. The assay is described as follows: Inhibition of Multidrug resistance efflux pump in Mycobacterium smegmatis mc2 155 assessed as modulation of ethambutol-mediated antibacterial activity measuring ratio of ethambutol MIC to ethambutol and compound MIC at 64 mg/L after 72 hrs by MTT assay. In outline: as §1
For assay [20] the test system is unchanged. The assay is described as follows: Inhibition of Multidrug resistance efflux pump in Mycobacterium smegmatis mc2 155 assessed as modulation of rifampicin-mediated antibacterial activity measuring ratio of rifampicin MIC to rifampicin and compound MIC at 64 mg/L after 72 hrs by MTT assay. In short, it runs like this:
as §1

Assay [21] has the same test system. The assay is described as follows: Inhibition of Multidrug resistance efflux pump in Mycobacterium smegmatis mc2 155 assessed as modulation of EtBr-mediated antibacterial activity measuring fractional inhibitory concentration index at 64 mg/L after 72 hrs by MTT assay. In outline: as §1
The test system is the same in assay [22]. The assay is described as follows: Inhibition of Multidrug resistance efflux pump in Mycobacterium smegmatis mc2 155 assessed as modulation of rifampicin-mediated antibacterial activity measuring fractional inhibitory concentration index at 64 mg/L after 72 hrs by MTT assay. In short, it runs like this:
as §1

Assay [23] shares this test system. The assay is described as follows: Inhibition of Multidrug resistance efflux pump in Mycobacterium smegmatis mc2 155 assessed as modulation of ethambutol-mediated antibacterial activity measuring reduction in MIC at 1/2 of MIC after 72 hrs by MTT assay relative to control. In short, it runs like this:
as §1

In brackets after ≈: the same amount, converted by molar mass.

Usually MIC stands for the least concentration at which growth counts as inhibited. Read a high MIC as weaker potency. In assay [1], `CCCCC/C=C\C/C=C\CCCCCCCC(=O)O` [LINOLEIC ACID] registered an MIC of 4 mg/L (≈ 14.3 µM). Besides, the Ratio turned out to be 2 in [2], 1 in [3] and 2 in [4].
Take `N#CC(C#N)=NNc1cccc(Cl)c1` [CARBONYL CYANIDE M-CHLOROPHENYLHYDRAZONE]: in [1], inhibition of growth (MIC) required 32 mg/L (≈ 156 µM).
Turning to `CCCCCCCCCCCCCCCCCC(=O)O` [STEARIC ACID], the MIC in assay [1] was ≥ 128 mg/L. Moreover, the Ratio worked out at 1 in assay [5] and 0.5 in [6].
`CC[C@@H](CO)NCCN[C@@H](CC)CO` [ETHAMBUTOL]: inhibition of growth in assay [1] (MIC) required 1 mg/L (≈ 4.89 µM).
Still for that read-out and setting: to `CO[C@H]1/C=C/O[C@@]2(C)Oc3c(C)c(O)c4c(O)c(c(/C=N/N5CCN(C)CC5)c(O)c4c3C2=O)NC(=O)/C(C)=C\C=C\[C@H](C)[C@H](O)[C@@H](C)[C@@H](O)[C@@H](C)[C@H](OC(C)=O)[C@@H]1C` [RIFAMPIN] belongs 32 mg/L (≈ 38.9 µM).
In the case of `O=C(CCc1ccccc1)C[C@@H](O)/C=C/c1ccccc1`, in [1], the MIC was 64 mg/L (≈ 228 µM). For the same compound, the Ratio was 8 in [7]; 2 in assay [8]; 1 in [9]; 1 in assay [10]; 4 in [11]. Further, the fractional inhibitory concentration index (FICI) in [12] was determined as 0.25; in assay [13] it was 0.75. The RFU in assay [14] is 15100. Further, the normalized EtBr fluorescence relative to control in [15] came to 0.72. For the same compound, the fold change (FC) in assay [16] and in assay [17] was 4 each time.
In turn, `O=C1C[C@@H](c2ccccc2)Oc2cc(O)cc(O)c21` [PINOCEMBRIN] returned an MIC in assay [1] of 128 mg/L (≈ 499 µM). Also, the Ratio is 4 in assay [5]; 1 in [18]; 2 in assay [19]; 1 in assay [6]; 2 in assay [20]. The fractional inhibitory concentration index (FICI) came to 0.5 in [21] and 1.5 in assay [22]. Also, the RFU in assay [14] amounted to 11200. Moreover, in assay [15], the normalized EtBr fluorescence relative to control was 0.765. Besides, the results for the fold change (FC) in [16] and in [23] were 4 and 2, respectively.
For `O=C(O)c1cn(C2CC2)c2cc(N3CCNCC3)c(F)cc2c1=O` [CIPROFLOXACIN], in [1], the lowest concentration to inhibit growth (MIC) was 0.125 mg/L (≈ 0.377 µM).

These data come from ChEMBL document CHEMBL2021785, “Compounds of Alpinia katsumadai as potential efflux inhibitors in Mycobacterium smegmatis” (2012).
